ChEMBL document CHEMBL4330171, “Characterization of the Biosynthetic Gene Cluster for the Antibiotic Armeniaspirols in Streptomyces armeniacus” (2019)
In brackets after ≈: the same amount, converted by molar mass. Activity calls are given as the source filed them. The rule behind the calls is not given here.

What was measured:
Staphylococcus aureus [1] = assay: Antibacterial activity against Staphylococcus aureus Newman after 24 hrs by broth microdilution assay; assay type: functional
Outline: (§1)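 Twofold serial dilutions in LB broth, inoculated to a final 1 × 10^5 to 3 × 10^5 CFU/mL. Incubation at 37 °C for 24 h. MIC read visually as the lowest concentration giving no turbidity.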

Staphylococcus aureus [2] = assay: Antibacterial activity against methicillin-resistant Staphylococcus aureus USA300 after 24 hrs by broth microdilution assay; assay type: functional; conditions: USA300, 24 h
Enterococcus faecium = assay: Antibacterial activity against Enterococcus faecium ATCC 19434 after 24 hrs by broth microdilution assay; assay type: functional; conditions: ATCC 19434, 24 h; outline: as §1
Enterococcus faecalis = assay: Antibacterial activity against Enterococcus faecalis FA2-2 after 24 hrs by broth microdilution assay; assay type: functional; outline: as §1
Bacillus subtilis = assay: Antibacterial activity against Bacillus subtilis 168 after 24 hrs by broth microdilution assay; assay type: functional; conditions: subsp. subtilis str. 168, 24 h; outline: as §1
Escherichia coli = assay: Antibacterial activity against Escherichia coli MG1655 after 24 hrs by broth microdilution assay; assay type: functional, organism-based; conditions: K-12 substr. MG1655; outline: as §1
Acinetobacter baumannii = assay: Antibacterial activity against Acinetobacter baumannii ATCC 19606 after 24 hrs by broth microdilution assay; assay type: functional, organism-based; conditions: ATCC 19606 = CIP 70.34 = JCM 6841; outline: as §1
Pseudomonas aeruginosa = assay: Antibacterial activity against Pseudomonas aeruginosa PAO1 after 24 hrs by broth microdilution assay; assay type: functional, organism-based; outline: as §1
Klebsiella pneumoniae = assay: Antibacterial activity against Klebsiella pneumoniae ATCC 35657 after 24 hrs by broth microdilution assay; assay type: functional, organism-based; outline: as §1
Salmonella typhimurium = assay: Antibacterial activity against Salmonella typhimurium ATCC 14028 after 24 hrs by broth microdilution assay; assay type: functional, organism-based; conditions: Salmonella enterica subsp. enterica serovar Typhimurium; outline: as §1
Shigella dysenteriae = assay: Antibacterial activity against Shigella dysenteriae ATCC 13313 after 24 hrs by broth microdilution assay; assay type: functional, organism-based

## CC(C)CCCc1c(O)ccc(C(=O)c2cc(Cl)c(Cl)[nH]2)c1O
Staphylococcus aureus [1]
  MIC: 1 µg/mL (≈ 2.81 µM)
Staphylococcus aureus [2]
  MIC: 1 µg/mL (≈ 2.81 µM)
Enterococcus faecium
  MIC: 2 µg/mL (≈ 5.61 µM)
Enterococcus faecalis
  MIC: 8 µg/mL (≈ 22.5 µM)
Bacillus subtilis
  MIC: 0.5 µg/mL (≈ 1.4 µM)
Escherichia coli
  Activity: inactive
Acinetobacter baumannii
  Activity: inactive
Pseudomonas aeruginosa
  Activity: inactive
Klebsiella pneumoniae
  Activity: inactive
Salmonella typhimurium
  Activity: inactive
Shigella dysenteriae
  Activity: inactive

## CC[C@H](C)CCCc1c(O)ccc2c1O[C@]1(C2=O)C(Cl)=C(Cl)C(=O)N1C [ARMENIASPIROLE C]
Staphylococcus aureus [1]
  MIC: 0.5 µg/mL (≈ 1.26 µM)
Staphylococcus aureus [2]
  MIC: 0.5 µg/mL (≈ 1.26 µM)
Enterococcus faecium
  MIC: > 32 µg/mL
Enterococcus faecalis
  MIC: > 32 µg/mL
Bacillus subtilis
  MIC: 2 µg/mL (≈ 5.02 µM)
Escherichia coli
  Activity: inactive
Acinetobacter baumannii
  Activity: inactive
Pseudomonas aeruginosa
  Activity: inactive
Klebsiella pneumoniae
  Activity: inactive
Salmonella typhimurium
  Activity: inactive
Shigella dysenteriae
  Activity: inactive

## CC(C)CCCc1c(O)ccc2c1O[C@@]1(C=C(Cl)C(=O)N1)C2=O
Staphylococcus aureus [1]
  MIC: > 32 µg/mL
Staphylococcus aureus [2]
  MIC: > 32 µg/mL
Enterococcus faecium
  MIC: > 32 µg/mL
Enterococcus faecalis
  MIC: > 32 µg/mL
Bacillus subtilis
  MIC: > 32 µg/mL
Escherichia coli
  Activity: inactive
Acinetobacter baumannii
  Activity: inactive
Pseudomonas aeruginosa
  Activity: inactive
Klebsiella pneumoniae
  Activity: inactive
Salmonella typhimurium
  Activity: inactive
Shigella dysenteriae
  Activity: inactive

## CCCCCCc1c(O)ccc2c1O[C@@]1(C=C(Cl)C(=O)N1)C2=O
Staphylococcus aureus [1]
  MIC: > 32 µg/mL
Staphylococcus aureus [2]
  MIC: > 32 µg/mL
Enterococcus faecium
  MIC: > 32 µg/mL
Enterococcus faecalis
  MIC: > 32 µg/mL
Bacillus subtilis
  MIC: > 32 µg/mL
Escherichia coli
  Activity: inactive
Acinetobacter baumannii
  Activity: inactive
Pseudomonas aeruginosa
  Activity: inactive
Klebsiella pneumoniae
  Activity: inactive
Salmonella typhimurium
  Activity: inactive
Shigella dysenteriae
  Activity: inactive

## CC(C)CCCc1c(O)ccc2c1O[C@]1(NC(=O)C(Cl)=C1Cl)C2=O
Staphylococcus aureus [1]
  MIC: 8 µg/mL (≈ 21.6 µM)
Staphylococcus aureus [2]
  MIC: 16 µg/mL (≈ 43.2 µM)
Enterococcus faecium
  MIC: > 32 µg/mL
Enterococcus faecalis
  MIC: > 32 µg/mL
Bacillus subtilis
  MIC: 16 µg/mL (≈ 43.2 µM)
Escherichia coli
  Activity: inactive
Acinetobacter baumannii
  Activity: inactive
Pseudomonas aeruginosa
  Activity: inactive
Klebsiella pneumoniae
  Activity: inactive
Salmonella typhimurium
  Activity: inactive
Shigella dysenteriae
  Activity: inactive

## CC[C@H](C)CCCc1c(O)ccc2c1O[C@]1(NC(=O)C(Cl)=C1Cl)C2=O
Staphylococcus aureus [1]
  MIC: 8 µg/mL (≈ 20.8 µM)
Staphylococcus aureus [2]
  MIC: 8 µg/mL (≈ 20.8 µM)
Enterococcus faecium
  MIC: 32 µg/mL (≈ 83.3 µM)
Enterococcus faecalis
  MIC: 32 µg/mL (≈ 83.3 µM)
Bacillus subtilis
  MIC: 8 µg/mL (≈ 20.8 µM)
Escherichia coli
  Activity: inactive
Acinetobacter baumannii
  Activity: inactive
Pseudomonas aeruginosa
  Activity: inactive
Klebsiella pneumoniae
  Activity: inactive
Salmonella typhimurium
  Activity: inactive
Shigella dysenteriae
  Activity: inactive

## CCCCCCc1c(O)ccc2c1O[C@]1(C2=O)C(Cl)=C(Cl)C(=O)N1C [ARMENIASPIROLE A]
Staphylococcus aureus [1]
  MIC: 0.5 µg/mL (≈ 1.3 µM)
Staphylococcus aureus [2]
  MIC: 0.5 µg/mL (≈ 1.3 µM)
Enterococcus faecium
  MIC: > 32 µg/mL
Enterococcus faecalis
  MIC: 16 µg/mL (≈ 41.6 µM)
Bacillus subtilis
  MIC: 2 µg/mL (≈ 5.2 µM)
Escherichia coli
  Activity: inactive
Acinetobacter baumannii
  Activity: inactive
Pseudomonas aeruginosa
  Activity: inactive
Klebsiella pneumoniae
  Activity: inactive
Salmonella typhimurium
  Activity: inactive
Shigella dysenteriae
  Activity: inactive

## CC[C@H](C)CCCc1c(O)ccc(C(=O)c2cc(Cl)c(Cl)[nH]2)c1O
Staphylococcus aureus [1]
  MIC: 1 µg/mL (≈ 2.7 µM)
Staphylococcus aureus [2]
  MIC: 2 µg/mL (≈ 5.4 µM)
Enterococcus faecium
  MIC: 2 µg/mL (≈ 5.4 µM)
Enterococcus faecalis
  MIC: 8 µg/mL (≈ 21.6 µM)
Bacillus subtilis
  MIC: 0.5 µg/mL (≈ 1.35 µM)
Escherichia coli
  Activity: inactive
Acinetobacter baumannii
  Activity: inactive
Pseudomonas aeruginosa
  Activity: inactive
Klebsiella pneumoniae
  Activity: inactive
Salmonella typhimurium
  Activity: inactive
Shigella dysenteriae
  Activity: inactive

## CN[C@H](CC(C)C)C(=O)N[C@H]1C(=O)N[C@@H](CC(N)=O)C(=O)N[C@H]2C(=O)N[C@H]3C(=O)N[C@H](C(=O)N[C@H](C(=O)O)c4cc(O)cc(O)c4-c4cc3ccc4O)[C@H](O)c3ccc(c(Cl)c3)Oc3cc2cc(c3O[C@@H]2O[C@H](CO)[C@@H](O)[C@H](O)[C@H]2O[C@H]2C[C@](C)(N)[C@H](O)[C@H](C)O2)Oc2ccc(cc2Cl)[C@H]1O [VANCOMYCIN]
Enterococcus faecalis
  MIC: 2 µg/mL (≈ 1.38 µM)
Bacillus subtilis
  MIC: 0.25 µg/mL (≈ 0.173 µM)

## CC[C@H](C)CCCc1c(O)ccc2c1O[C@@]1(C=C(Cl)C(=O)N1C)C2=O
Staphylococcus aureus [1]
  MIC: 2 µg/mL (≈ 5.5 µM)
Staphylococcus aureus [2]
  MIC: 8 µg/mL (≈ 22 µM)
Enterococcus faecium
  MIC: > 32 µg/mL
Enterococcus faecalis
  MIC: > 32 µg/mL
Bacillus subtilis
  MIC: 8 µg/mL (≈ 22 µM)
Escherichia coli
  Activity: inactive
Acinetobacter baumannii
  Activity: inactive
Pseudomonas aeruginosa
  Activity: inactive
Klebsiella pneumoniae
  Activity: inactive
Salmonella typhimurium
  Activity: inactive
Shigella dysenteriae
  Activity: inactive

## CC(C)CCCc1c(O)ccc2c1O[C@]1(C2=O)C(Cl)=C(Cl)C(=O)N1C [ARMENIASPIROLE B]
Staphylococcus aureus [1]
  MIC: 0.5 µg/mL (≈ 1.3 µM)
Staphylococcus aureus [2]
  MIC: 2 µg/mL (≈ 5.2 µM)
Enterococcus faecium
  MIC: > 32 µg/mL
Enterococcus faecalis
  MIC: 32 µg/mL (≈ 83.3 µM)
Bacillus subtilis
  MIC: 4 µg/mL (≈ 10.4 µM)
Escherichia coli
  Activity: inactive
Acinetobacter baumannii
  Activity: inactive
Pseudomonas aeruginosa
  Activity: inactive
Klebsiella pneumoniae
  Activity: inactive
Salmonella typhimurium
  Activity: inactive
Shigella dysenteriae
  Activity: inactive

## CCCCCCc1c(O)ccc2c1O[C@]1(NC(=O)C(Cl)=C1Cl)C2=O
Staphylococcus aureus [1]
  MIC: 8 µg/mL (≈ 21.6 µM)
Staphylococcus aureus [2]
  MIC: 16 µg/mL (≈ 43.2 µM)
Enterococcus faecium
  MIC: 32 µg/mL (≈ 86.4 µM)
Enterococcus faecalis
  MIC: > 32 µg/mL
Bacillus subtilis
  MIC: 8 µg/mL (≈ 21.6 µM)
Escherichia coli
  Activity: inactive
Acinetobacter baumannii
  Activity: inactive
Pseudomonas aeruginosa
  Activity: inactive
Klebsiella pneumoniae
  Activity: inactive
Salmonella typhimurium
  Activity: inactive
Shigella dysenteriae
  Activity: inactive

## CC[C@H](C)CCCc1c(O)ccc2c1O[C@@]1(C=C(Cl)C(=O)N1)C2=O
Staphylococcus aureus [1]
  MIC: > 32 µg/mL
Staphylococcus aureus [2]
  MIC: > 32 µg/mL
Enterococcus faecium
  MIC: > 32 µg/mL
Enterococcus faecalis
  MIC: > 32 µg/mL
Bacillus subtilis
  MIC: 16 µg/mL (≈ 45.7 µM)
Escherichia coli
  Activity: inactive
Acinetobacter baumannii
  Activity: inactive
Pseudomonas aeruginosa
  Activity: inactive
Klebsiella pneumoniae
  Activity: inactive
Salmonella typhimurium
  Activity: inactive
Shigella dysenteriae
  Activity: inactive

## CCCCCCc1c(O)ccc2c1O[C@@]1(C=C(Cl)C(=O)N1C)C2=O
Staphylococcus aureus [1]
  MIC: 4 µg/mL (≈ 11.4 µM)
Staphylococcus aureus [2]
  MIC: 8 µg/mL (≈ 22.9 µM)
Enterococcus faecium
  MIC: > 32 µg/mL
Enterococcus faecalis
  MIC: > 32 µg/mL
Bacillus subtilis
  MIC: 8 µg/mL (≈ 22.9 µM)
Escherichia coli
  Activity: inactive
Acinetobacter baumannii
  Activity: inactive
Pseudomonas aeruginosa
  Activity: inactive
Klebsiella pneumoniae
  Activity: inactive
Salmonella typhimurium
  Activity: inactive
Shigella dysenteriae
  Activity: inactive

## CC(C)CCCc1c(O)ccc2c1O[C@@]1(C=C(Cl)C(=O)N1C)C2=O
Staphylococcus aureus [1]
  MIC: 4 µg/mL (≈ 11.4 µM)
Staphylococcus aureus [2]
  MIC: 16 µg/mL (≈ 45.7 µM)
Enterococcus faecium
  MIC: > 32 µg/mL
Enterococcus faecalis
  MIC: > 32 µg/mL
Bacillus subtilis
  MIC: 16 µg/mL (≈ 45.7 µM)
Escherichia coli
  Activity: inactive
Acinetobacter baumannii
  Activity: inactive
Pseudomonas aeruginosa
  Activity: inactive
Klebsiella pneumoniae
  Activity: inactive
Salmonella typhimurium
  Activity: inactive
Shigella dysenteriae
  Activity: inactive

## CCCCCCc1c(O)ccc(C(=O)c2cc(Cl)c(Cl)[nH]2)c1O
Staphylococcus aureus [1]
  MIC: 1 µg/mL (≈ 2.81 µM)
Staphylococcus aureus [2]
  MIC: 1 µg/mL (≈ 2.81 µM)
Enterococcus faecium
  MIC: 2 µg/mL (≈ 5.61 µM)
Enterococcus faecalis
  MIC: 2 µg/mL (≈ 5.61 µM)
Bacillus subtilis
  MIC: 0.5 µg/mL (≈ 1.4 µM)
Escherichia coli
  Activity: inactive
Acinetobacter baumannii
  Activity: inactive
Pseudomonas aeruginosa
  Activity: inactive
Klebsiella pneumoniae
  Activity: inactive
Salmonella typhimurium
  Activity: inactive
Shigella dysenteriae
  Activity: inactive
